One assay addresses T1, Ephrin type-B receptor 4 (Homo sapiens, UniProt P54760).
T1 sequence (P54760 whole entry): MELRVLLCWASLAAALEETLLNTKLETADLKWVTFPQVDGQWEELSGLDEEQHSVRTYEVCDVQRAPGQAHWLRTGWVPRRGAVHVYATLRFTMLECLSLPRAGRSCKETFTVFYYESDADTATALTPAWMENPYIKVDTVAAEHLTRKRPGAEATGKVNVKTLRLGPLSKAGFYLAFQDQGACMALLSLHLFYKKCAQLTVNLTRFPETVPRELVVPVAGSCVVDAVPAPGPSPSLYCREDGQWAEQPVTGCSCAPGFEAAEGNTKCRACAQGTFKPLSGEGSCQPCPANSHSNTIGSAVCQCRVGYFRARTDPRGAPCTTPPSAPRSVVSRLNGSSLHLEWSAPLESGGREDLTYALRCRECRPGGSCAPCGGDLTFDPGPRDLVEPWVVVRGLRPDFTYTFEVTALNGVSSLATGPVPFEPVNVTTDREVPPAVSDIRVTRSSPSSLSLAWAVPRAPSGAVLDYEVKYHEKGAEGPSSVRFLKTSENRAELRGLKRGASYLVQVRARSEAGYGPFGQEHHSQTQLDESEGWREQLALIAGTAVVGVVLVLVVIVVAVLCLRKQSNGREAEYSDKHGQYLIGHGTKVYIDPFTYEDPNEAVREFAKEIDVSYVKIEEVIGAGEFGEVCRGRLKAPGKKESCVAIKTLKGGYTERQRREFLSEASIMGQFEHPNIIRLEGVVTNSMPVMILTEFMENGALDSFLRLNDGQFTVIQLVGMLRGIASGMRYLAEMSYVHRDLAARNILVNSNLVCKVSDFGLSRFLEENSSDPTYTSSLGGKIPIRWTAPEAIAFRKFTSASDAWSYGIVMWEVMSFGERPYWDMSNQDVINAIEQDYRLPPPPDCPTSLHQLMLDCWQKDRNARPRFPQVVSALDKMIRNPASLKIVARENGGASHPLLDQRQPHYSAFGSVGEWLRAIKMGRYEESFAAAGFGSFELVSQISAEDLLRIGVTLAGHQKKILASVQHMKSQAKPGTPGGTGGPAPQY
Nature of the assay: Inhibition of EphB4 by HTRF assay. The essentials: (§1)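 Enzyme inhibition was run with ATP at its Km for each kinase. Values are averages of at least two determinations.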
Background: In TR-FRET formats the signal depends on donor and acceptor labels being close together.

In assay [1] the target is Insulin-like growth factor 1 receptor (Homo sapiens, UniProt P08069). Nature of the assay: Inhibition of IGFR1 by HTRF assay. The essentials:
as §1

In assay [2] the target is Serine/threonine-protein kinase PLK1 (Homo sapiens, UniProt P53350). Nature of the assay: Inhibition of PLK1 by HTRF assay. The procedure, abridged: as §1
In assay [3] the target is Ribosomal protein S6 kinase beta-1 (Homo sapiens, UniProt P23443). The assay is described as follows: Inhibition of p70s6k by HTRF assay. The procedure, abridged:
as §1

Assay [4] concerns the target Mitogen-activated protein kinase 9 (Homo sapiens, UniProt P45984). Nature of the assay: Inhibition of JNK2 by HTRF assay. The essentials: as §1
The target in assay [5] is Cyclin-dependent kinase 5 (Homo sapiens, UniProt Q00535). Nature of the assay: Inhibition of CDK5 by HTRF assay. The procedure, abridged: as §1
Assay [6] has as its target T2, Tyrosine-protein kinase JAK3 (Homo sapiens, UniProt P52333).
T2 sequence (P52333 whole entry): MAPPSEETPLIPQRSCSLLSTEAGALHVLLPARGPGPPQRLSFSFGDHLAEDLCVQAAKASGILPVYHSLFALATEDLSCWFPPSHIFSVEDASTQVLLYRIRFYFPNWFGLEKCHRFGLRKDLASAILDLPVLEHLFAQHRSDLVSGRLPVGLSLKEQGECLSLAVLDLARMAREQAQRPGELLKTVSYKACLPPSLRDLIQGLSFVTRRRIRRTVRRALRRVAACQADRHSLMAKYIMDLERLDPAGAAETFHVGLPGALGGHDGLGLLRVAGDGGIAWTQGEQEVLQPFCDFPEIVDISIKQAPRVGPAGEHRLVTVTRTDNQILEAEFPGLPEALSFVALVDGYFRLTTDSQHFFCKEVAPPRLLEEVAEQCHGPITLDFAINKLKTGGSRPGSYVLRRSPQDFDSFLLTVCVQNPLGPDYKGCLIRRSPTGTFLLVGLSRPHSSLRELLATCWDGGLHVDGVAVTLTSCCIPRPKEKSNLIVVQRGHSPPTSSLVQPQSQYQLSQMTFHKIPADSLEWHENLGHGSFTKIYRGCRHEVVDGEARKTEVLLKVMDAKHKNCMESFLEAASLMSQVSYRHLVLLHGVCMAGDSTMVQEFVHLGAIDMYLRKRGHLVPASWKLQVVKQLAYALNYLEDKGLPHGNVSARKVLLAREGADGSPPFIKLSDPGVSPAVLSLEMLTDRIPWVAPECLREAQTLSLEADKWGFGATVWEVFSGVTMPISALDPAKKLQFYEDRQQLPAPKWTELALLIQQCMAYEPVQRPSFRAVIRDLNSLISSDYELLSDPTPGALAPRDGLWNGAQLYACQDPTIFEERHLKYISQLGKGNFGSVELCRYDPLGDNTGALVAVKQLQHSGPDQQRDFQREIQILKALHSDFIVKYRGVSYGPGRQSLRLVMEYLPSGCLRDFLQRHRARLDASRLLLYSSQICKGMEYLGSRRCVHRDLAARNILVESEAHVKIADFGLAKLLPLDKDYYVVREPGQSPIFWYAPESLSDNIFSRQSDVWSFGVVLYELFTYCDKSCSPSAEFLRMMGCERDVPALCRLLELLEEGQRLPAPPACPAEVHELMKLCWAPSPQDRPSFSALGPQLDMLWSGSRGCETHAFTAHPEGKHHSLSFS
Nature of the assay: Inhibition of Jak3 by HTRF assay. The procedure, abridged:
as §1

Assay [7] has as its target RAC-alpha serine/threonine-protein kinase (Homo sapiens, UniProt P31749). The assay is described as follows: Inhibition of PKBalpha by HTRF assay. The essentials: as §1

Chain of Ribosomal protein S6 kinase beta-1 (P23443 whole entry): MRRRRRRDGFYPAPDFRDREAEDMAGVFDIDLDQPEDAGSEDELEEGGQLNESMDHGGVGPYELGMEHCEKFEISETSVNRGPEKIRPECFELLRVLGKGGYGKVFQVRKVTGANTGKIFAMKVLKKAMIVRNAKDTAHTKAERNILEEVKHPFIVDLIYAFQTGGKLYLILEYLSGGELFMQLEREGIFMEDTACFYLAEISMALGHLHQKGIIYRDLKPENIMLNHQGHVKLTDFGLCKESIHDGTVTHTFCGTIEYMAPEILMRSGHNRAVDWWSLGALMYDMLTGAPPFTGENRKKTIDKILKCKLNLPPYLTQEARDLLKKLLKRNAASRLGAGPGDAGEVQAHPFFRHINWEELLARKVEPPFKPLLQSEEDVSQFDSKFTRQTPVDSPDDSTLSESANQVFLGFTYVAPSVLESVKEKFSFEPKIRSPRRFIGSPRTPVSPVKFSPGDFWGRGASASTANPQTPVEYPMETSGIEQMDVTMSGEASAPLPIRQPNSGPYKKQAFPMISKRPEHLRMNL
Chain of Cyclin-dependent kinase 5 (Q00535 whole entry): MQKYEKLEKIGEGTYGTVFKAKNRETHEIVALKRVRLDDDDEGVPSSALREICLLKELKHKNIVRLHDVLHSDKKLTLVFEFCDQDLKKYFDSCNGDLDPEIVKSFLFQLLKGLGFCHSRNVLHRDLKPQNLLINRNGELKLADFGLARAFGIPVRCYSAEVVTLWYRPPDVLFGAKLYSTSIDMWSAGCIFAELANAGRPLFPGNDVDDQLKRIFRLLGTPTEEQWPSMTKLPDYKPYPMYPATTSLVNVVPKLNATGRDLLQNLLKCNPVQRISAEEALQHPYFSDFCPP
Chain of Insulin-like growth factor 1 receptor (P08069 31-736 limits assumed): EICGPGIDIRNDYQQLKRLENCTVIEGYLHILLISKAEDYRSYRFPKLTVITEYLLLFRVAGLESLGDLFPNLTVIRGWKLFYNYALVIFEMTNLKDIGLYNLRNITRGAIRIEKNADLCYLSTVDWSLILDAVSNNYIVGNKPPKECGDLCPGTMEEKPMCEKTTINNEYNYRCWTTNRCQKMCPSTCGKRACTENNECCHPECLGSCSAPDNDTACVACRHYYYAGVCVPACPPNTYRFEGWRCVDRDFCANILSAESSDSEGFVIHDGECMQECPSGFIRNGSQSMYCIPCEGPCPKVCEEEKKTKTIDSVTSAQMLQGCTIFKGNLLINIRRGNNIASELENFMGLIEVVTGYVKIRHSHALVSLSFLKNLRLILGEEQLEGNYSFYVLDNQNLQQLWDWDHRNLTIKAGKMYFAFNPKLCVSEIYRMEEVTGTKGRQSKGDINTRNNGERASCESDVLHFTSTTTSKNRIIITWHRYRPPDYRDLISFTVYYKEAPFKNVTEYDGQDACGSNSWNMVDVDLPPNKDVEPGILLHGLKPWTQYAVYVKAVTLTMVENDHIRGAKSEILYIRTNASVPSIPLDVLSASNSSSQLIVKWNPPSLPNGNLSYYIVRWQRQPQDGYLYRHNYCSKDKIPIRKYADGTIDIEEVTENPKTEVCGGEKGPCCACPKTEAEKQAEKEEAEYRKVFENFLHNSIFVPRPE
Chain of Insulin-like growth factor 1 receptor (P08069 741-1367 limits assumed): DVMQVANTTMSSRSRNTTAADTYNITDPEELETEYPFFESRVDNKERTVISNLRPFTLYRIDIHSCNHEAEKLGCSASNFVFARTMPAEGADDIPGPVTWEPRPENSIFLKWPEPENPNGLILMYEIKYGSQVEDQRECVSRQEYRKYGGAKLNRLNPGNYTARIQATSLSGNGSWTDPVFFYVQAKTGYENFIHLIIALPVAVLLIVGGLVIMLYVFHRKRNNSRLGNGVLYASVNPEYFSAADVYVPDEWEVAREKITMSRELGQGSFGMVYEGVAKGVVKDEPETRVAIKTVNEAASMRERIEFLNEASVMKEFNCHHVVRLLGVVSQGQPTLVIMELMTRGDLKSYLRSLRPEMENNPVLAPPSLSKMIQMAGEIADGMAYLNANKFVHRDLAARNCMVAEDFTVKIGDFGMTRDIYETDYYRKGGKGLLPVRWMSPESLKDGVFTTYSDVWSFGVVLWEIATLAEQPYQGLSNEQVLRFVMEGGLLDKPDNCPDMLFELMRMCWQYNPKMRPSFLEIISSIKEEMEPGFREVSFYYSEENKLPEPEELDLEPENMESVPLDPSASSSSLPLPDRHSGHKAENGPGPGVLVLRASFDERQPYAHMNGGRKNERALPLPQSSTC
Chain of Serine/threonine-protein kinase PLK1 (P53350 whole entry): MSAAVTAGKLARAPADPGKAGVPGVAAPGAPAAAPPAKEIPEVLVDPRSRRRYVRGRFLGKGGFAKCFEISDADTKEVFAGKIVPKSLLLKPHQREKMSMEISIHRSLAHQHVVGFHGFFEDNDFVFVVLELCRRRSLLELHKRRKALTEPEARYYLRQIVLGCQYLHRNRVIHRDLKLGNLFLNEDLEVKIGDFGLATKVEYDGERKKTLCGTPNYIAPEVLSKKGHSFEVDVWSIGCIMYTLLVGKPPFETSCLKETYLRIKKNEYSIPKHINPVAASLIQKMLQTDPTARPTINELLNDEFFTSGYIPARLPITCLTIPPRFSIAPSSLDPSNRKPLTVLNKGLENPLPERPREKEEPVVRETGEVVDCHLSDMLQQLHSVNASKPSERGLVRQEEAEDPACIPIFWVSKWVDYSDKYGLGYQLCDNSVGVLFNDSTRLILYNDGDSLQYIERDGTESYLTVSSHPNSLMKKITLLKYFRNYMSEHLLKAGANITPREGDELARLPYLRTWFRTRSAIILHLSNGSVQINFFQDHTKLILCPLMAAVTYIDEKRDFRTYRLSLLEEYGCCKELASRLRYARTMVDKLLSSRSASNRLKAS
Chain of RAC-alpha serine/threonine-protein kinase (P31749 whole entry): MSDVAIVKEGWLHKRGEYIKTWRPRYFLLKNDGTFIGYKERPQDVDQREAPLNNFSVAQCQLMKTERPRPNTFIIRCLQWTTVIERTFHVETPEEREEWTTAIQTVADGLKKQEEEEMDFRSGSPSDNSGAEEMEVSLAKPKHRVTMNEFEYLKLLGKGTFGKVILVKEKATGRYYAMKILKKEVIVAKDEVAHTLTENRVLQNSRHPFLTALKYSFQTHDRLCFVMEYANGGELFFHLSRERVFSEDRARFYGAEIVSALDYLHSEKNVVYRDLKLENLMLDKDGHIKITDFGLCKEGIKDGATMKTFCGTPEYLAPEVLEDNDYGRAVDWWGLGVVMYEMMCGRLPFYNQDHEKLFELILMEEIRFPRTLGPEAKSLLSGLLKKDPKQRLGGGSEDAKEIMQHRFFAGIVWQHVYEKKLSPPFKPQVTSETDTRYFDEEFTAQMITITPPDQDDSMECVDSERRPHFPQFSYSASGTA
Chain of Mitogen-activated protein kinase 9 (P45984 whole entry): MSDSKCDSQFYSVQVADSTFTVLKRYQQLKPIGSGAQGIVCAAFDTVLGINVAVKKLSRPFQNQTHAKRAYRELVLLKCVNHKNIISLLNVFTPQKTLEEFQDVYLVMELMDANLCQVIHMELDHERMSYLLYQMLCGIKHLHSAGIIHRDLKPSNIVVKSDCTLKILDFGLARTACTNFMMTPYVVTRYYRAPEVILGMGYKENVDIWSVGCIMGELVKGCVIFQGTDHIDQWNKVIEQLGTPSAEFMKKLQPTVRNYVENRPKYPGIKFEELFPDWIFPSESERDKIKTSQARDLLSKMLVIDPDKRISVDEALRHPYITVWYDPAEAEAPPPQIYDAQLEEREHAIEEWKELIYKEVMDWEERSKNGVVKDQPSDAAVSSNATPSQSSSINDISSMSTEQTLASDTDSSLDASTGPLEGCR

The term IC50 denotes the midpoint of a concentration-inhibition curve. A high value points to a need for much substance. Consider `CNc1nccc(-c2cccnc2Oc2ccc(NC(=O)c3ccccc3Nc3ccccc3)cc2)n1`, for which the IC50 (against Ephrin type-B receptor 4; in assay [1]; in assay [2]; in assay [3]; in assay [4]; in assay [5]) was more than 1 µM in each case. Moreover, the IC50 in assay [6] and in assay [7] was more than 1 µM each time.

As to `CNc1nccc(-c2cccnc2Oc2ccc(NC(=O)c3cccc(C(F)(F)F)c3)cc2C)n1`, the IC50 (against Ephrin type-B receptor 4; in assay [1]; in assay [2]; in assay [3]; in assay [4]; in assay [5]) was more than 8 µM each time. The IC50 in assay [6] and in assay [7] was more than 8 µM in each case.

As for `CNc1nccc(-c2cccnc2Oc2ccc(Nc3nnc(-c4ccc(F)cc4)c4ccccc34)cc2)n1`, the IC50 (on Ephrin type-B receptor 4; in assay [1]; in assay [2]; in assay [3]; in assay [4]; in assay [5]) was more than 25 µM throughout. The IC50 in assay [6] and in assay [7] was more than 25 µM throughout.

For the origin of these results see ChEMBL document CHEMBL1240487, “Discovery of a potent, selective, and orally bioavailable pyridinyl-pyrimidine phthalazine aurora kinase inhibitor” (J Med Chem, 2010).
